Screening results from PubChem BioAssay.
SKN-1 inh – C. elegans SKN-1 inhibition. C. elegans VP596 Pgst-4::GFP/RFP ratio, acrylamide-induced, 24 h. inhibition, % at 21.8 µM. 0.49% of 360,000 active;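 active means interference check ratio from 0.5 to 1.5 plus GFP to RFP signal ratio inhibition reaching or exceeding a fixed threshold, cut at about 30% in these data, passing the limit was not always enough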
MT1-MMP act inh – inhibitors of human MT1-MMP activation; P50281; HT1080 RFP-PRO-GFP cells, GFP/RFP ratio fluorescence, overnight; percent of plate control window, DMSO zero; GFP/RFP ratio change, % at 20 µM; 0.061% of 360,000 active; AID 651647;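 active means GFP/RFP ratio change of at least 30% with cell ATP level not reduced by more than half and red fluorescence within 50% of control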
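Assay system – RFP-PRO-GFP reporter HT1080 cells · Compound dosing – single dose of 20 µM compound, 1% DMSO final · Incubation – overnight compound exposure at 37 °C · Measure – GFP/RFP fluorescence ratio · Benchmarks – DMSO wells and RFP-L50D-GFP cells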
ATG4B inh – blocks human ATG4B protease cleavage of LC3 substrate; Q9Y4P1; ATG4B cleavage of LC3-PLA2, NBD-HPC fluorescence, 1 h; inhibition, % at 8.33 µM; 0.51% of 340,000 active; AID 504462; in the data active means inhibition above about 40%
Target sequence (Q9Y4P1 whole entry, looked up): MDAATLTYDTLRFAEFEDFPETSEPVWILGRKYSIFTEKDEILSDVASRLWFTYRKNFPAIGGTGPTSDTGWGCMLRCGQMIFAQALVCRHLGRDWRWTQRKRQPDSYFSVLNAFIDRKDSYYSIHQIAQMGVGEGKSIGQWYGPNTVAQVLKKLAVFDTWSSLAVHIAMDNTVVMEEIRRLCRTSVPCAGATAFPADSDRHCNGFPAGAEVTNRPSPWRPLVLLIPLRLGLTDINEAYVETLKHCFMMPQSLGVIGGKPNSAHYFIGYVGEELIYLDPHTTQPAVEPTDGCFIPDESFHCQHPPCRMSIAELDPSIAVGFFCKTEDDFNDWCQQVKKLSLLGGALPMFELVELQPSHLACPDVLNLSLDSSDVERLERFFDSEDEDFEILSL
MPTP block – permeability transition pore inhibition; isolated mouse mitochondria, Ca2+ swelling absorbance, 30 min; inhibition, % at 10 µM; 1.4% of 360,000 active; AID 602449;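 active means inhibition of 50% or more, scaled per plate between neutral and stimulator controls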
ATG4B confirm – ATG4B (human) inhibition, single-dose confirmed; shares compounds with ATG4B inh; 92% of 320 active; inhibition, % at 8.33 µM; ATG4B protease fluorescent substrate cleavage assay; in the data active means inhibition above about 39%
PLA2 ctr – inhibits human PLA2, flagging false ATG4B inhibitors | shares compounds with ATG4B inh | purified PLA2, NBD-C6-HPC fluorescence, 45 min | inhibition, % at 8.33 µM | 66% of 1,600 active | AID 588402; in the data active means inhibition above about 50%
Target sequence (P04054 whole entry, looked up): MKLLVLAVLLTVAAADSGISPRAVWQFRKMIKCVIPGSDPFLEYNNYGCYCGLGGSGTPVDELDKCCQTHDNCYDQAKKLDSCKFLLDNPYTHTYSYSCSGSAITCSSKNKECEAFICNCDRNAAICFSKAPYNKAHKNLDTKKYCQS
A number is an active result; 0 = inactive; - = not tested or not shown. Rows were chosen to be rich in hits. Some 2.3% of all compounds tested hit in one or more screens of this group.

SMILES	SKN-1 inh	MT1-MMP act inh	ATG4B inh	MPTP block	PLA2 ctr	others
CC[C@H](C)/C=C/C1=CC2=C(Cl)C(=O)[C@@]3(C)OC(=O)C(C(=O)[C@H](C)[C@@H](C)O)=C3C2=CO1	0	0	42	0	54
O=C(O)CC/C(=C\c1ccc(Cl)c([N+](=O)[O-])c1)c1nc2ccccc2s1	0	0	49	0	0	ATG4B confirm=64
O=c1[nH]c(CN2CCN(C/C=C/c3ccccc3)CC2)nc2ccccc12	0	0	0	0	-
Cc1cc(C)cc(NC(=S)N2CCN(c3ncc(C(F)(F)F)cc3Cl)CC2)c1	0	0	0	0	-
CCOC(=O)C1CCN(C(=O)C2CCN(C(=O)c3ccc([N+](=O)[O-])cc3)CC2)CC1	0	0	0	0	-
CCCCOc1ccc(-c2cc(C(=O)NNC(=S)NCC)c3ccccc3n2)cc1	0	0	47	0	58
CCN(c1ccc(OC)cc1)S(=O)(=O)N1CCCC(C(=O)NCc2ccccc2Br)C1 (stereo not drawn)	0	0	57	0	58
O=C(Nc1sc2c(c1C(=O)O)CCCC2)c1cccc(Cl)c1	0	0	42	0	51
CC(C)(C)c1ccc(-c2nc(NCc3cccnc3)c3ccccc3n2)cc1	0	0	68	0	82
O=C1Nc2ccccc2S/C1=C/NCc1ccccc1Cl	0	0	55	0	61
COc1cc(C2NC(=O)CCC2[N+](=O)[O-])cc(OC)c1OC (stereo not drawn)	0	0	0	0	-
CC(=O)c1cccc(NC(=O)C2C3C=CC(C3=C(c3ccccc3)c3ccccc3)C2C(=O)O)c1 (stereo not drawn)	0	0	79	0	90
O=S(=O)(c1ccc2nc(-c3ccccc3)[nH]c2c1)N1CCN(c2cccc(Cl)c2)CC1	0	0	0	0	-
COc1ccccc1N1CCN(C(=O)C2CCC(CNS(=O)(=O)c3ccc(NC(C)=O)cc3)CC2)CC1 (stereo not drawn)	0	0	0	0	-
COc1ccc(CCNC(=O)COC(=O)c2ccc(N3CCCC3=O)cc2)cc1	0	0	0	0	-
O=C(O)c1ccc(-c2noc(-c3ccc(F)cc3)n2)cc1	0	0	0	0	-
CC(CN1c2ccccc2Sc2ccccc21)N(C)C (stereo not drawn)	0	0	0	0	-
O=C(CCC(=O)N1CCCC1)Nc1ccc(Cl)c(Cl)c1	0	0	0	0	-
C/C(CC(=O)Nc1ccc(N(C)C)cc1)=N\NC(=O)c1ccc(C(C)(C)C)cc1	0	0	0	0	-
O=c1oc2ccccc2cc1-c1csc(NN=C2CCCCC2)n1	0	0	41	0	66
Cc1ccccc1N1C(=O)CN(Cc2sccc2C)C1=S	0	0	65	0	79
O=C1C(Nc2ccccc2)=C/C(=N/S(=O)(=O)c2cccs2)c2ccccc21	0	0	72	0	78
Cc1ccc(C(=O)NC2CCC(C)CC2)s1 (stereo not drawn)	0	0	0	0	-
N#C/C(=C\c1ccc(OCC(N)=O)cc1)c1ccccc1	0	0	45	0	53
Cc1ccc(CNC(=O)C2CCN(S(=O)(=O)c3ccc4c(c3)CC(C)N4C(=O)C3CCC3)CC2)o1 (stereo not drawn)	0	0	0	0	-
SMILES	SKN-1 inh	MT1-MMP act inh	ATG4B inh	MPTP block	PLA2 ctr	others
Fc1cccc(Cc2c(-c3ccccc3)nc3c4ccccc4ccn23)c1	0	0	-	0	-
CC(=O)c1c(C)[nH]c(C(=O)OCC(=O)N2CC(C)OC(C)C2)c1C (stereo not drawn)	0	0	0	0	-
Cc1ccc(N2CCN(C(=O)C(=O)c3cccc([N+](=O)[O-])c3)CC2)cc1	0	0	-	0	-
COc1ccc(OC)c(-c2cc(C(=O)N3CCc4ccccc4C3)no2)c1	0	0	49	0	56
COc1ccc(S(=O)(=O)N(C)C[C@H]2Oc3c(cccc3N(C)C)C(=O)N([C@H](C)CO)C[C@@H]2C)cc1	0	0	0	0	-
Clc1ccc(CSc2nnc(-c3ccccn3)n2Cc2ccco2)c(Cl)c1	0	0	41	0	55
O=c1cc(-c2ccccc2Cl)oc2c(Br)ccc(O)c12	0	0	0	0	-
Cc1ccc(-n2c(Cc3cccn3C)nnc2SCC(=O)N2CCc3ccccc32)cc1	0	0	52	0	0
O=C1CCCC2=C1C1(CCCC1)N=C(Nc1nc3ccccc3s1)N2	0	0	75	0	0
Cn1c(=O)c2ccccc2n2c(CCl)nnc12	0	0	0	0	-
CC(C)(C)c1[nH]nc2c1C(c1ccc(OC(=O)c3ccco3)cc1)C(C#N)=C(N)O2 (stereo not drawn)	0	0	83	0	86
O=c1cc(-c2ccccc2Cl)oc2c(NS(=O)(=O)c3ccccc3OC(F)(F)F)ccc(O)c12	-	-	43	-	78
CC1CN=C(c2cccn2Cc2ccc(F)cc2Cl)O1 (stereo not drawn)	0	0	43	0	53
CCCCn1c(=O)c(Cc2ccccc2)c(O)c2ccccc21	0	0	0	0	-
O=C(Nc1sc2c(c1C(=O)O)CCCCC2)c1ccccc1	0	0	0	0	-
N#Cc1sc(=O)[nH]c1Cl	0	0	0	0	-
O=C(NCc1ccc(Cl)c(Cl)c1)c1cc(C2CCCCN2C(=O)c2cccs2)on1 (stereo not drawn)	0	0	-	0	-
O=c1cc(-c2ccc(O)c(-c3c(O)cc(O)c4c(=O)cc(-c5ccc(O)cc5)oc34)c2)oc2cc(O)cc(O)c12	0	0	82	0	76
Cc1ccccc1Cn1cc(NC(=O)CSc2nc3c(c(C(F)(F)F)n2)CCc2ccccc2-3)cn1	0	0	78	0	73
O=C(COc1ccc2ccccc2c1)N/N=C/C1CC=CCC1 (stereo not drawn)	0	0	0	0	-
Cc1c(Cl)cccc1NC(=O)COC(=O)CCc1nc2ccccc2n1-c1ccccc1	0	0	50	0	53
COC(=O)Cn1c(=O)c2c(n(Cc3ccccc3)c1=O)N/C(=C/c1ccc(Br)cc1)C2=O	0	0	54	0	61
Cn1cccc1-c1nc2ccccc2n1Cc1ccccc1	0	0	43	0	56
CC(C)c1ccc(NC2CCCN(C(=O)c3ccnc(Cl)c3)C2)cc1 (stereo not drawn)	0	0	0	0	-
Cc1cc(NC(=O)c2cc(-c3ccccc3C)nc3ccccc23)no1	0	0	0	0	-
O=c1cc(-c2ccccc2Cl)oc2c(NS(=O)(=O)c3ccccc3C(F)(F)F)ccc(O)c12	0	0	42	0	53
COC(=O)C(Cc1ccc(OC(=O)c2ccccc2C)cc1)N1Cc2ccccc2C1=O (stereo not drawn)	0	0	72	0	76
O=C(NCc1ccc(Cl)cc1Cl)C1CCN(S(=O)(=O)c2ccc3c(c2)OCCCO3)CC1	0	0	42	0	55
Oc1ccc2ccccc2c1/C=N/Nc1nnc(-c2ncc[nH]2)c2ccccc12	0	0	48	0	0	ATG4B confirm=49
